Laboratory results as given in ChEMBL document CHEMBL3232958, “Antiproliferative and uncoupling effects of delocalized, lipophilic, cationic gallic acid derivatives on cancer cell lines. Validation in vivo in singenic mice” (J Med Chem, 2014).
Activity calls are given as the source filed them. No cut-off for these calls is given here.

Assays:
TA3-MTX-R [1] = assay: Induction of mitochondrial swelling in mouse TA3-MTX-R cell mitochondria at 0.15 mM by UV/vis spectrophotometer analysis in presence of N-acetylcysteine; format: functional
TA3/Ha [2] = assay: Induction of apoptosis in mouse TA3/Ha cells assessed as caspase 3 activation at 0.5 uM after 24 hrs by Western blot analysis; format: functional, cell-based
Outline: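 Caspase 3 measured by Western blot. RIPA lysates, 50 μg protein run on 12% SDS–PAGE. Anti-caspase 3 (1:1000) and tubulin loading control (1:10000) overnight at 4 °C; HRP secondary for 2 h. ECL detection and densitometry.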

[3] = Cell cycle arrest in mouse TA3/Ha cells assessed as accumulation at G0/G1 phase at 0.1 to 5 uM after 24 hrs; format: functional, cell-based
TA3/Ha [4] = assay: Induction of apoptosis in mouse TA3/Ha cells assessed as early stage apoptotic cells at 0.5 uM after 24 to 48 hrs using annexin V/propidium iodide staining by flow cytometry; format: functional, cell-based
Outline: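 Annexin V-FITC/PI flow cytometry on 1 × 10^5 cells/mL treated for 24 and 48 h at 37 °C, 5% CO2. 5 min staining at room temperature; 5000 events recorded. Early apoptosis scored as annexin V+/PI−. Staurosporine 10 μM as positive control; at least three experiments, ANOVA with Bonferroni test.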

TA3/Ha [5] = assay: Cytotoxicity against mouse TA3/Ha cells up to 24 hrs by lactate dehydrogenase assay; format: functional, cell-based
Outline: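 LDH release measured with a kit on 2 × 10^5 cells/mL incubated at 37 °C, 5% CO2, 90% humidity. Supernatant taken after centrifugation at 600g for 3 min, then 30 min with reaction mix at room temperature; absorbance read at 450 nm.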

TA3/Ha [6] = assay: Antitumor activity against mouse TA3/Ha cells allografted in CAF1-Jax mouse syngenic model assessed as increase of host survival at 10 mg/kg, ip administered every 48 hrs of 30 days; format: functional, organism-based; parameters: dose 10 mg/kg
TA3/Ha [7] = assay: Antitumor activity against mouse TA3/Ha cells allografted in CAF1-Jax mouse syngenic model assessed as inhibition of tumor growth at 10 mg/kg, ip administered every 48 hrs of 30 days; format: functional, organism-based; parameters: dose 10 mg/kg
Outline: (§1)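 Adult male CAF1-Jax mice; 1.0 × 10^6 TA3/Ha cells in 0.1 mL 0.9% NaCl injected subcutaneously into the back. 10 mg/kg given ip every 48 h for 30 days to groups of six mice; controls received vehicle. Tumor diameters measured three times weekly; volume = (max diameter)(min diameter)²/2. Two independent experiments.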

Mus musculus = assay: Toxicity in mouse TA3/Ha cells allografted CAF1-Jax mouse syngenic model at 10 mg/kg, ip administered every 48 hrs of 30 days; format: organism-based; parameters: dose 10 mg/kg, route intraperitoneal; conditions: in vivo; outline: as §1
TA3/Ha [8] = assay: Induction of NAD(P)H oxidation in mouse TA3/Ha cells assessed as reduction of NAD(P)H/NAD(P)+ ratio at 2.5 mg of protein/mL by spectrofluorometer analysis; format: functional, cell-based
Outline: (§2)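 NAD(P)H autofluorescence (ex 340, em 420 nm) at 25 °C with stirring. Medium: PBS pH 7.4, 2.5 mM glutamine, TA3 cells at 2.5 mg protein/mL. Rotenone (12 μM), FCCP (6 μM) or test cation added during the time course.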

[9] = Cytotoxicity against mouse TA3/Ha cells after 48 hrs by neutral red assay; format: functional, cell-based
Outline: (§3)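 Neutral red uptake after 48 h exposure at 37 °C, 5% CO2. Seeding: 1 × 10^5 cells/mL for TA3, TA3-MTX-R and CCRF-CEM; 4 × 10^4 cells/mL for MM3MG. Dye at 100 μg/mL for 2 h, then ethanol/acetic acid extraction and absorbance at 540 nm. IC50 from variable-slope sigmoidal dose–response fit; at least three independent experiments in triplicate, mean ± SEM.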

[10] = Cytotoxicity against mouse multidrug-resistant TA3-MTX-R cells after 48 hrs by neutral red assay; format: functional, cell-based; outline: as §3
CCRF-CEM = assay: Cytotoxicity against human CCRF-CEM cells after 48 hrs by neutral red assay; format: functional, cell-based; outline: as §3
[11] = Cytotoxicity against mouse MM3MG cells after 48 hrs by neutral red assay; format: cell-based; outline: as §3
[12] = Ratio of IC50 for mouse MM3MG cells to IC50 for mouse TA3/Ha cells
Outline: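 Ratio of 48 h neutral red IC50 values. MM3MG seeded at 4 × 10^4 cells/mL, TA3 at 1 × 10^5 cells/mL. Each IC50 from a variable-slope sigmoidal fit of at least three independent experiments.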

[13] = Uncoupling respiration effect in mouse TA3/Ha cells after 2 mins by polarographic analysis in presence of FCCP; format: functional
Outline: (§4)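 Polarographic respiration of digitonin-permeabilized cells (0.013 μg/mg protein; 2.5 mg protein/mL) in PBS pH 7.4 with 10 mM succinate and 1 μg/mL oligomycin. Cations added in 3 μL DMSO. Atractyloside 5 nmol/mg protein was added before succinate. FCCP added at the end: 0.15 μM for TA3, 0.25 μM for TA3-MTX-R. Slope and K0.5 taken from log–log linear regression; at least three experiments.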

[14] = Uncoupling respiration effect in mouse TA3-MTX-R cells after 2 mins by polarographic analysis in presence of FCCP; format: functional; outline: as §4
[15] = Uncoupling respiration effect in mouse TA3/Ha cells after 2 mins by polarographic analysis in presence of atractyloside; format: functional; outline: as §4
[16] = Uncoupling respiration effect in mouse TA3-MTX-R cells after 2 mins by polarographic analysis in presence of atractyloside; format: functional; outline: as §4
TA3/Ha [17] = assay: Reduction of ATP level in mouse TA3/Ha cells at 1 to 20 uM after 2 hrs by CellTiter-Glo luminescent assay; format: functional, cell-based
Outline: (§5)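 CellTiter-Glo luminescence on 2 × 10^5 cells/mL incubated with cation for 2 h. Aliquot held 10 min at room temperature in the dark before reading; at least three experiments.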

TA3/Ha [18] = assay: Reduction of ATP level in mouse TA3/Ha cells after 2 hrs by CellTiter-Glo luminescent assay; format: functional, cell-based; outline: as §5
[19] = Toxicity in mouse TA3/Ha cells assessed as cell membrane integrity after 24 hrs using propidium iodide by flow cytometry; format: cell-based; conditions: 2 to 4 h, in the assay text read “after 2 to 4 hrs” for “after 24 hrs”
Outline: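 Membrane integrity by PI uptake on flow cytometry. Cells were seeded, grown for 24 h at 37 °C, 5% CO2, then given fresh medium with cation for 2 and 4 h before PI was added. Mean ± SEM of at least three experiments.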

TA3/Ha [20] = assay: Induction of NAD(P)H oxidation in mouse TA3/Ha cells assessed as reduction of NAD(P)H/NAD(P)+ ratio by spectrofluorometer analysis; format: functional, cell-based; outline: as §2
TA3/Ha [21] = assay: Decrease of mitochondrial transmembrane potential in mouse TA3/Ha cell mitochondria at 0.5 uM after 5 mins by safranin staining; format: functional
Outline: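 Safranin (20 μM) absorbance change at 511–533 nm in isolated mitochondria (1.0 mg/mL) in sucrose/KCl/Hepes pH 7.4 buffer with EGTA and phosphate. Baseline 5 min, then 2 mM glutamate + 2 mM malate for 5 min, then cation added. Mean ± SD of at least three experiments.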

TA3/Ha [22] = assay: Decrease of mitochondrial transmembrane potential in mouse TA3/Ha cell mitochondria at 0.5 uM after 5 mins by JC-1 staining; format: functional
TA3/Ha [23] = assay: Decrease of mitochondrial transmembrane potential in mouse TA3/Ha cell mitochondria at 0.5 uM after 5 mins by JC-1 staining in presence of ADP; format: functional
TA3/Ha [24] = assay: Induction of mitochondrial swelling in mouse TA3/Ha cell mitochondria at 0.05 to 0.20 mM by UV/vis spectrophotometer analysis; format: functional
TA3-MTX-R [25] = assay: Induction of mitochondrial swelling in mouse TA3-MTX-R cell mitochondria at 0.05 to 0.20 mM by UV/vis spectrophotometer analysis; format: functional
TA3/Ha [26] = assay: Induction of mitochondrial swelling in mouse TA3/Ha cell mitochondria at 0.15 mM by UV/vis spectrophotometer analysis in presence of cyclosporine-A; format: functional
Outline: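 Same swelling set-up with TA3/Ha mitochondria (0.5 mg/mL, KCl/Tris pH 7.4, glutamate/malate) at 0.15 mM cation, with increasing cyclosporine concentrations.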

TA3/Ha [27] = assay: Induction of mitochondrial swelling in mouse TA3/Ha cell mitochondria at 0.15 mM by UV/vis spectrophotometer analysis in presence of N-ethylmaleimide; format: functional
Outline: (§6)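 Same swelling set-up with TA3/Ha mitochondria at 0.15 mM cation, in the presence of NEM, DTT or NAC. Mean ± SEM of at least three experiments, ANOVA with Bonferroni test.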

TA3/Ha [28] = assay: Induction of mitochondrial swelling in mouse TA3/Ha cell mitochondria at 0.15 mM by UV/vis spectrophotometer analysis in presence of dithiothreitol; format: functional; outline: as §6
TA3/Ha [29] = assay: Induction of mitochondrial swelling in mouse TA3/Ha cell mitochondria at 0.15 mM by UV/vis spectrophotometer analysis in presence of N-acetylcysteine; format: functional; outline: as §6
TA3/Ha (Mus musculus) [30] = assay: Induction of mitochondrial swelling in mouse TA3/Ha cell mitochondria at 0.15 mM by UV/vis spectrophotometer analysis in presence of cyclosporine-A
TA3/Ha (Mus musculus) [31] = assay: Induction of mitochondrial swelling in mouse TA3/Ha cell mitochondria at 0.15 mM by UV/vis spectrophotometer analysis in presence of dithiothreitol
TA3/Ha (Mus musculus) [32] = assay: Induction of mitochondrial swelling in mouse TA3/Ha cell mitochondria at 0.15 mM by UV/vis spectrophotometer analysis in presence of N-ethylmaleimide
TA3/Ha [33] = assay: Induction of NAD(P)H oxidation in mouse TA3/Ha cells assessed as reduction of NAD(P)H/NAD(P)+ ratio at 12 uM by spectrofluorometer analysis; format: functional, cell-based
Outline: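 Intact TA3 tumour cells, 2.5 mg protein/mL, in PBS pH 7.4 with 2.5 mM glutamine as substrate. Stirred and thermostatted at 25 °C. NAD(P)H autofluorescence (ex 340, em 420 nm) recorded as a time course by spectrofluorometer. Rotenone, FCCP or cation added during the trace.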

Question: What does the source list for `O=C(OCCCCCCCCCC[P+](c1ccccc1)(c1ccccc1)c1ccccc1)c1cc(O)c(O)c(O)c1.[Br-]`?
Answer: Activity (TA3-MTX-R [1]): Active; Activity (TA3/Ha [2]): Active; Activity [3]: Active; Activity (TA3/Ha [4]): Active; Activity (TA3/Ha [5]): Active; Activity (TA3/Ha [6]): Active; TGI (TA3/Ha [7]): Active; Activity (Mus musculus): Non-toxic; Activity (TA3/Ha [8]): Active; IC50 [9]: 0.4 µM; IC50 [10]: 380 nM; IC50 (CCRF-CEM): 1.65 µM; IC50 [11]: 7.1 µM; Ratio IC50 [12]: 17; K0.5 [13]: 1.21 µM; K0.5 [14]: 1.8 ×10⁻⁵ M; K0.5 [15]: 4.29 ×10⁻⁵ M; K0.5 [16]: 5.24 ×10⁻⁵ M; Activity (TA3/Ha [17]): Active; Activity (TA3/Ha [18]): Dose-dependent effect; Activity [19]: Non-toxic; Activity (TA3/Ha [20]): Dose-dependent effect; Activity (TA3/Ha [21]): Active; Activity (TA3/Ha [22]): Active; Activity (TA3/Ha [23]): Active; Activity (TA3/Ha [24]): Active; Activity (TA3-MTX-R [25]): Active; Activity (TA3/Ha [26]): Active; Activity (TA3/Ha [27]): inactive; Activity (TA3/Ha [28]): inactive; Activity (TA3/Ha [29]): inactive; Activity (TA3/Ha (Mus musculus) [30]): Active; Activity (TA3/Ha (Mus musculus) [31]): inactive; Activity (TA3/Ha (Mus musculus) [32]): inactive

Question: Which Activity (TA3/Ha [33]) does the source give for `C=C(C)[C@H]1Cc2c(ccc3c2O[C@@H]2COc4cc(OC)c(OC)cc4[C@@H]2C3=O)O1` here?
Answer: Active

Question: For `CCCCCCCCOC(=O)c1cc(O)c(O)c(O)c1` [OCTYL_GALLATE], which IC50 [9] is on record?
Answer: 35.9 µM

Question: What about the IC50 [10] of the same molecule?
Answer: 29800 nM

Question: And the IC50 (CCRF-CEM)?
Answer: 58.5 µM

Question: What about the IC50 [11] of the same molecule?
Answer: > 200 µM

Question: What does the source list for `CCCCCCCCCCCCOC(=O)c1cc(O)c(O)c(O)c1` [DODECYL GALLATE]?
Answer: IC50 [9]: 7.06 µM; IC50 [10]: 3000 nM; IC50 (CCRF-CEM): 15.5 µM; IC50 [11]: 30 µM

Question: With `O=C(OCCCCCCCCCCCC[P+](c1ccccc1)(c1ccccc1)c1ccccc1)c1cc(O)c(O)c(O)c1.[Br-]` as the molecule, how does the Activity (TA3/Ha [2]) read?
Answer: inactive

Question: And the Activity (TA3/Ha [4])?
Answer: Active

Question: What about the Activity (TA3/Ha [5]) of the same molecule?
Answer: Active

Question: What about the IC50 [9] of the same molecule?
Answer: 0.74 µM

Question: And the IC50 [10]?
Answer: 1200 nM

Question: And the IC50 (CCRF-CEM)?
Answer: 0.58 µM

Question: And the IC50 [11]?
Answer: 1.38 µM

Question: What about the K0.5 [13] of the same molecule?
Answer: 2.9 ×10⁻⁵ M

Question: What about the K0.5 [14] of the same molecule?
Answer: 3.1 ×10⁻⁵ M

Question: And the Activity (TA3/Ha [17])?
Answer: Active

Question: And the Activity (TA3/Ha [18])?
Answer: Dose-dependent effect

Question: And the Activity [19]?
Answer: Non-toxic
